Laboratory results taken from ChEMBL document CHEMBL1777799, “Design, synthesis, and biological evaluation of substituted hydrazone and pyrazole derivatives as selective COX-2 inhibitors: Molecular docking study” (Bioorg Med Chem, 2011).
Calls of active or inactive are those of the source. The rule behind the calls is not given here.

What was measured:
Rattus norvegicus [1] = experiment: Antiinflammatory activity in Sprague-Dawley rat assessed as inhibition of carrageenan-induced foot paw oedema at 200 mg/kg, ip after 1 hr by plethysmometer analysis relative to control; format: functional; settings: for inhibition in vivo at 200 mg/kg: route intraperitoneal
Method in brief: (§1)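 Male Sprague–Dawley rats (250 g), fasted at least 16 h with water available. Compounds were given i.p. as a 1 mL suspension in 0.5% methyl cellulose; controls received vehicle. Paw volume was read by water-displacement plethysmometer before treatment and 1 and 2 h after. Activity (%) = (1 − D/C) × 100, where D and C are paw-volume changes in treated and control rats; mean ± SEM, n = 4–6.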

Rattus norvegicus [2] = experiment: Antiinflammatory activity in Sprague-Dawley rat assessed as inhibition of carrageenan-induced foot paw oedema at 100 mg/kg, ip after 1 hr by plethysmometer analysis relative to control; format: functional; settings: route intraperitoneal; method in brief: as §1
Rattus norvegicus [3] = experiment: Antiinflammatory activity in Sprague-Dawley rat assessed as inhibition of carrageenan-induced foot paw oedema at 200 mg/kg, ip after 2 hrs by plethysmometer analysis relative to control; format: functional; settings: for inhibition in vivo at 200 mg/kg: route intraperitoneal; method in brief: as §1
Rattus norvegicus [4] = experiment: Antiinflammatory activity in Sprague-Dawley rat assessed as inhibition of carrageenan-induced foot paw oedema at 100 mg/kg, ip after 2 hrs by plethysmometer analysis relative to control; format: functional; settings: route intraperitoneal; method in brief: as §1
[5] = target: T1, Prostaglandin G/H synthase 1 (Ovis aries, UniProt P05979); experiment: Inhibition of ovine COX1 assessed as PGF2alpha production from PGH2 after 5 mins by enzyme immunoassay
T1 sequence (P05979 whole entry): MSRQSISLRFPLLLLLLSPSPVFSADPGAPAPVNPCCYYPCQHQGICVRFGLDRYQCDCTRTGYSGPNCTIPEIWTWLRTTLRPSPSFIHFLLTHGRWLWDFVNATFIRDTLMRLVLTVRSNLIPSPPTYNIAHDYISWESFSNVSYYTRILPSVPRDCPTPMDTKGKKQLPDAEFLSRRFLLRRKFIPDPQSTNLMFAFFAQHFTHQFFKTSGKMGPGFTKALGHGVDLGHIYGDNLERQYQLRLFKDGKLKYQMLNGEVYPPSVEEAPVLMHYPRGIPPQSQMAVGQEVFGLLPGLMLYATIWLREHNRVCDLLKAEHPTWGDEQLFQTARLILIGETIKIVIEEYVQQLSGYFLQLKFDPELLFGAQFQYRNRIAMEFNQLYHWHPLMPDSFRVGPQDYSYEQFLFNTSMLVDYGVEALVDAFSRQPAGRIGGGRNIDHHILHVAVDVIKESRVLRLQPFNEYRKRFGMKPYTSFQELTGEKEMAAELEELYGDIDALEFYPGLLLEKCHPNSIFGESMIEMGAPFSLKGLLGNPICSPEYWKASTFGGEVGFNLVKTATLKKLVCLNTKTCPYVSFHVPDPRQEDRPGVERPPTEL
Method in brief: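 Ovine COX-1 in reaction buffer with 2 mM phenol and heme, preincubated with six test concentrations (1 mL final) for 5 min at 37 °C. Arachidonic acid was then added and the reaction stopped with 1 M HCl after 2 min. Prostanoids were reduced with stannous chloride and quantified by competitive acetylcholinesterase-tracer EIA (Ellman's reagent, 410 nm). IC50 came from concentration–inhibition curves, duplicate determinations.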

Rattus norvegicus [6] = experiment: Antiinflammatory activity in ip dosed Sprague-Dawley rat assessed as inhibition of carrageenan-induced foot paw oedema after 2 hrs by plethysmometer analysis; format: functional
Method in brief: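 Rat carrageenan paw oedema: male Sprague–Dawley rats (250 g), fasted ≥16 h, dosed i.p. with a 1 mL suspension in 0.5% methyl cellulose. Paw swelling was measured by plethysmometer water displacement, and percent inhibition was taken against vehicle controls.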

[7] = target: T2, Prostaglandin G/H synthase 1 (Ovis aries) (UniProt P05979); experiment: Inhibition of ovine COX1 assessed as PGF2alpha production from PGH2 at 0.5 uM after 5 mins by enzyme immunoassay
T2 sequence (whole entry): T1 sequence (P05979 whole entry)
Method in brief: (§2)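 Enzyme (ovine COX-1) with heme in buffer containing 2 mM phenol was preincubated with the test compound for 5 min at 37 °C, then given arachidonic acid for 2 min before quenching with 1 M HCl. Products were reduced with stannous chloride and measured by competitive PG-tracer EIA at 410 nm. Percent inhibition was calculated against control incubations.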

[8] = target: T2, Prostaglandin G/H synthase 1 (Ovis aries); experiment: Inhibition of ovine COX1 assessed as PGF2alpha production from PGH2 at 100 uM after 5 mins by enzyme immunoassay; method in brief: as §2

Row | SMILES | IC50 [5] [µM] | inhibition [7] [%] | inhibition [8] [%] | inhibition in vivo at 200 mg/kg (Rattus norvegicus [1]) [%] | inhibition in vivo at 100 mg/kg (Rattus norvegicus [2]) [%] | inhibition in vivo at 200 mg/kg (Rattus norvegicus [3]) [%] | inhibition in vivo at 100 mg/kg (Rattus norvegicus [4]) [%] | ED50 (Rattus norvegicus [6]) [mg/kg] | inhibition (Rattus norvegicus [1]) | inhibition (Rattus norvegicus [3])
1 | FC(F)(F)C1=NN=C(c2ccc(Cl)cc2)/C1=N/Nc1cc(C(F)(F)F)cc(C(F)(F)F)c1 | > 50 | – | – | 40.8 | 3.4 | 28.8 | 17.3 | – | – | –
2 | COc1ccc(N/N=C(\C(=O)c2ccc(Cl)cc2)C(=O)C(F)(F)F)cc1 | > 50 | 31 | 25 | 27.6 | 0 | 42.2 | 3.8 | 240 | – | –
3 | O=C(/C(=N\Nc1ccccc1Cl)C(=O)C(F)(F)F)c1ccc(Cl)cc1 | > 50 | 31 | 25 | 47.1 | 0 | 41.7 | 19.3 | 260 | – | –
4 | FC(F)(F)C1=NN=C(c2ccc(Cl)cc2)/C1=N/Nc1ccc(Cl)cc1 | > 50 | – | – | 8.1 | – | 9.1 | – | – | – | –
5 | O=C(/C(=N\Nc1ccc(Cl)cc1)C(=O)C(F)(F)F)c1ccc(Cl)cc1 | > 50 | – | – | 26.7 | – | 35.2 | – | – | – | –
6 | O=C(/C(=N\Nc1ccc([N+](=O)[O-])cc1)C(=O)C(F)(F)F)c1ccc(Cl)cc1 | > 50 | 31 | 25 | 35.8 | 0 | 57.3 | 17.9 | 170 | – | –
7 | O=[N+]([O-])c1ccc(N/N=C2/C(c3ccc(Cl)cc3)=NN=C2C(F)(F)F)cc1 | > 50 | – | – | 4 | – | 7 | – | – | – | –
8 | FC(F)(F)C1=NN=C(c2ccc(Cl)cc2)/C1=N/Nc1ccc(Br)cc1 | > 50 | – | – | 26.3 | 17.5 | 52.1 | 31.3 | 180 | – | –
9 | O=C(/C(=N\Nc1ccc(Br)cc1)C(=O)C(F)(F)F)c1ccc(Cl)cc1 | > 50 | – | – | 35 | 0 | 33.8 | 13.9 | 280 | – | –
10 | COc1ccc(N/N=C2/C(c3ccc(Cl)cc3)=NN=C2C(F)(F)F)cc1 | > 50 | – | – | – | – | – | – | – | inactive | inactive
11 | O=C(/C(=N\Nc1cc(C(F)(F)F)cc(C(F)(F)F)c1)C(=O)C(F)(F)F)c1ccc(Cl)cc1 | > 50 | – | – | 80 | 33 | 88.4 | 59 | 112 | – | –
12 | O=C(O)Cc1ccccc1Nc1c(Cl)cccc1Cl [DICLOFENAC SODIUM] | – | – | – | – | 88.5 | – | 89.5 | – | – | –

Now from value to compound, other results behind:

Row | IC50 [5] [µM] | inhibition [7] [%] | inhibition [8] [%] | SMILES | inhibition in vivo at 200 mg/kg (Rattus norvegicus [1]) [%] | inhibition in vivo at 100 mg/kg (Rattus norvegicus [2]) [%] | inhibition in vivo at 200 mg/kg (Rattus norvegicus [3]) [%] | inhibition in vivo at 100 mg/kg (Rattus norvegicus [4]) [%] | ED50 (Rattus norvegicus [6]) [mg/kg] | inhibition (Rattus norvegicus [1]) | inhibition (Rattus norvegicus [3])
13 | > 50 | – | – | O=C(/C=C/c1c(C(F)(F)F)nn(-c2ccccc2)c1-c1ccc(Cl)cc1)c1ccccc1 | 1.8 | – | 2.6 | – | – | – | –
14 | > 50 | – | – | O=C1CCCC/C1=C\c1c(C(F)(F)F)nn(-c2ccccc2)c1-c1ccc(Cl)cc1 | 33.7 | – | 23.9 | – | – | – | –
15 | > 50 | – | – | O=C(/C=C/c1c(C(F)(F)F)nn(-c2ccccc2)c1-c1ccc(Cl)cc1)c1ccc(Cl)cc1 | 1.5 | – | 4.4 | – | – | – | –
16 | > 50 | – | – | FC(F)(F)C1=NN=C(c2ccc(Cl)cc2)/C1=N/Nc1ccccc1Cl | 38.4 | – | 15.1 | – | – | – | –
17 | > 50 | – | – | O=C1CCC/C1=C\c1c(C(F)(F)F)nn(-c2ccccc2)c1-c1ccc(Cl)cc1 | 80.7 | 37 | 82 | 67 | 118 | – | –
18 | > 50 | – | – | O=Cc1c(C(F)(F)F)nn(-c2ccccc2)c1-c1ccc(Cl)cc1 | 75 | 24.1 | 59.1 | 40.3 | 190 | – | –
19 | > 50 | – | – | CN1CCC(=O)/C(=C/c2c(C(F)(F)F)nn(-c3ccccc3)c2-c2ccc(Cl)cc2)C1 | 6.7 | – | 20.3 | – | – | – | –
20 | > 50 | – | – | CCN1CCC(=O)/C(=C/c2c(C(F)(F)F)nn(-c3ccccc3)c2-c2ccc(Cl)cc2)C1 | 80 | 41 | 89.7 | 64 | 120 | – | –
